Source: PubChem BioAssay
H9c2 protect = myocardial damage modulation in H9c2 cells; H9c2 cardiomyocytes, H2O2 injury protection, ATPLite, 2 h; protection from H2O2 cell death, % at 20 µM; 0.63% of 360,000 active; AID 588492;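 active = compounds giving at least 50% protection of heart cells from peroxide-induced death in the single-dose screen, raw or plate-pattern-corrected value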;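 also: 0% = DMSO wells with peroxide and 100% = DMSO wells without peroxide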
B2AR ag = activates human beta-2 adrenergic receptor causing internalization | P07550 | Am2.2-beta2AR cells, FAP receptor internalization, flow cytometry | response, % (concentration not given with the values) | 0.43% of 340,000 active | AID 504454;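 active = response above a set limit, near 3 SD of response in nonfluorescent compounds, cut at about 42% in these data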
UCH37 DUB inh = human UCH37 deubiquitinating enzyme inhibition | purified proteasome/UCH37, Ub-AMC cleavage fluorescence | inhibition, % (test concentration not listed) | 0.33% of 330,000 active;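 active = mean inhibition over replicate wells above about 20%, limit read from the data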;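 also: 0% = compound-free wells with enzyme and 100% = wells lacking proteasome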
Target sequence (Q9Y5K5 whole entry, looked up): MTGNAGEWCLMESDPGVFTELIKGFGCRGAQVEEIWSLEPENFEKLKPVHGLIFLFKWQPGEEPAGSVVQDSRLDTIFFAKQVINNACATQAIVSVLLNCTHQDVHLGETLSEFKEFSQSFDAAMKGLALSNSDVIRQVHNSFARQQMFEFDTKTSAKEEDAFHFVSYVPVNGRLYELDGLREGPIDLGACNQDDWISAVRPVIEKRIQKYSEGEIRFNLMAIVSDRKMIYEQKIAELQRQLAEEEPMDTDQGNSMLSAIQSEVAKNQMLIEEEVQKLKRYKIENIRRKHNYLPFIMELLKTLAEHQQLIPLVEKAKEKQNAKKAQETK
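System: Proteasome-associated human UCH37 deubiquitinase; Input: 0.15 nM proteasome in added enzyme buffer; Also added: Ub-AMC substrate from 1 µM stock; Incubation: 30 min compound-proteasome preincubation then 25 min substrate reaction, room temperature; Detection: fluorescence, ex 355 nm, em 460 nm; Read-out: % inhibition of Ub-AMC cleavage fluorescence; Benchmarks: no-proteasome and no-compound wells.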
PfG6PD inh = PfG6PD (Plasmodium falciparum) enzyme inhibition. PfGluPho enzyme, NADPH resazurin-diaphorase fluorescence. inhibition, % at 20 µM. 0.78% of 350,000 active;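 active = inhibition reaching at least a set limit at 20 µM in the primary screen, cut at about 59% in these data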;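 also: 0% = DMSO wells with substrate and 100% = DMSO wells lacking glucose-6-phosphate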
aDG glyco up = increases alpha dystroglycan glycosylation; Pro5-aDG cells, alpha-DG glycosylation AlphaScreen (IIH6); 0% Pro5, 100% B10-LARGE cell signal; activation, % at 10 µM; AID 624168; 0.22% of 360,000 active;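 active = activation of at least 8% versus controls, or a plate z-score of at least 8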;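 also: Pro5 are CHO cells carrying HIG-tagged alpha-DG that lacks glycosylation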
HKDC1 inhibitor = blocks human hexokinase HKDC1 activity; Q2TB90; recombinant HKDC1, G6PDH/diaphorase resazurin coupled fluorescence; inhibition, % at 20 µM; 0.16% of 340,000 active;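 active = inhibition above about 35% when tested at 20 µM, limit read from the data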;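 also: plate controls were DMSO wells with enzyme for no effect and DMSO wells lacking enzyme for full effect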
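Test system: Recombinant HKDC1 (HK5) hexokinase enzyme, produced in-house | Input: HKDC1 at 5 µg/mL | Buffer or medium: Tris pH 8.0 buffer with MgCl2, Tween-20, BSA, BME | Schedule: 90 min reaction incubation at room temperature, dark | Technique: Resazurin-to-resorufin fluorescence via G6PDH and diaphorase coupling, 525/613 nm | Controls: DMSO wells with and without enzyme mix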
Starred values were filed as active, the others as inactive; i = inactive; . = not tested or not shown. In the library only some 2.1% were active in any assay of this set; here they are far more common.

SMILES	H9c2 protect	B2AR ag	UCH37 DUB inh	PfG6PD inh	aDG glyco up	HKDC1 inhibitor
O=C(NCc1n[nH]c(=O)c2ccccc12)C1CC(=O)N(c2ccc(Cl)cc2)C1 (stereo not given)	59*	-1	2	-20	0	-3
O=C(/C=C1\NC2(CCCC2)Cc2ccccc21)C(=O)N/N=C/c1ccccc1O	80*	16	.	-34	0	-1
Cc1ccc(C(=O)c2no[n+]([O-])c2C(=O)c2ccc(C)cc2)cc1	-11	42*	4	40	0	6
O=C1c2cccc3cccc(c23)C(=O)C1(O)O	0	-3	8	38	0	12
COC(=O)NN=Cc1cn(Cc2ccc(F)cc2)c2ccccc12	.	.	2	.	.	.
COc1ccc(CNc2nn3c(-c4cccc(C(=O)N(C)C)c4)cnc3s2)cc1	76*	.	.	.	0	.
Fc1cccc(C=NNc2ccc(Cl)nn2)c1	.	.	1	.	.	.
S=C(NN=Cc1ccc2ncccc2c1)Nc1cccnc1	.	.	4	.	.	.
Cc1cc(=O)[nH]c(NN=Cc2cc(C)n(CC(F)(F)F)c2C)n1	.	.	-1	.	.	.
Cc1ccc(S(=O)(=O)N=Cc2cc(Br)ccc2O)cc1	.	.	4	.	.	.
CCCNC(=O)c1nnsc1S(=O)c1ccc(Cl)cc1 (stereo not given)	-21	50*	5	37	0	7
CCOc1ccc(C(=O)Nc2nnc(S(=O)(=O)N(C)Cc3ccco3)s2)cc1	-5	2	.	-6	1	-3
COc1ccc(S(=O)(=O)NN=Cc2ccc3c(c2)OCO3)cc1	.	.	5	.	.	.
CCOC(=O)C1=C(C)Nc2ccccc2N=C1NC(=O)c1oc2ccccc2c1COC	86*	14	0	6	0	-2
CN(C)Cc1c(C(=O)NN=Cc2cccc(OCc3c(F)cccc3Cl)c2)nnn1-c1nonc1N	.	.	3	.	.	.
CN(C)c1ccc(C(C(=O)NCc2ccccc2)N(Cc2ccco2)C(=O)c2snc(C(N)=O)c2N)cc1 (stereo not given)	78*	15	.	21	0	-3
Cc1ccc(Nc2nnns2)cc1	-2	6	2	60*	0	-8
Cc1ccc(CN2CCN(N=Cc3cccnc3)CC2)c(C)c1	.	.	4	.	.	.
N#Cc1c(SCC(=O)Nc2nc3ccccc3s2)sc2c(O)cc(=O)[nH]c12	-11	2	-1	12	0	28
O=c1cc(-c2cccnc2)oc2c1ccc1ccccc12	76*	-3	.	32	0	18
O=c1[nH]c2cccc(Cl)c2c2ccccc12	51*	.	.	12	0	.
O=C(Oc1ccc(Br)cc1C(=O)/C=C/c1ccccc1F)c1ccco1	-16	58*	2	1	0	23
O=C1CC(c2ccc(O)cc2)Oc2cc(O)cc(O)c21 (stereo not given)	10	-1	4	-16	0	-6
COc1ccc(NC(=O)c2cc(-c3cccnc3)nc3ccc(C)cc23)cc1OC	3	32	-13	10	0	3
Cc1cc(Cl)ccc1OCCCC(=O)NNC(=O)c1ccccc1O	55*	-2	0	-48	1	-16
SMILES	H9c2 protect	B2AR ag	UCH37 DUB inh	PfG6PD inh	aDG glyco up	HKDC1 inhibitor
CCOC(=O)c1c(C)[n+]([O-])c2ccc3c(non3O)c12	5	5	6	-12	0	1
O=C(NNC(=O)c1cccs1)c1ccc(Cl)c([N+](=O)[O-])c1	-1	-7	21*	-2	0	-6
Cc1ccc(S(=O)(=O)N2CCN(CC(=O)NN=Cc3ccc(C)o3)CC2)cc1	.	.	5	.	.	.
COc1cc(CNc2ccc(N3CCOCC3)cc2)cc(Br)c1OC	-6	4	.	23	0	-2
O=C(O)CCC(=NNC(=O)c1ccc(F)cc1)c1ccc(Br)cc1	.	.	5	.	.	.
CC(=O)N(C1=C(N2CCOCC2)C(=O)c2ccccc2C1=O)c1ccc(C(=O)O)cc1	-24	8	24*	50	0	19
O=C(COC(=O)c1ccc([N+](=O)[O-])o1)NCCCc1ccccc1	11	9	20*	18	0	5
Cc1ccc2nc(SCc3nc4ccccc4c(=O)[nH]3)[nH]c2c1	58*	3	3	14	0	-4
O=C(NN=Cc1cccc2ccccc12)c1ccc(CN2CCOCC2)cc1	.	.	4	.	.	.
N#CC(c1nc2ccccc2nc1N1CCCC1)S(=O)(=O)c1cccs1 (stereo not given)	59*	-26	-10	41	0	2
CCn1c(=O)cc(OCC(=O)Nc2ccccc2C#N)c2ccccc21	60*	-16	1	-4	0	3
N#CC(=NNc1ccc(S(=O)(=O)N2CCCCC2)cc1)C(N)=S	.	.	16	.	.	.
O=[N+]([O-])c1ccc(Sc2ccncn2)c([N+](=O)[O-])c1	-19	.	.	18	0	.
CCCn1c(NC(=O)c2ccc(C)cc2)nc2ccccc21	39	-1	-24	19	0	-12
O=C(COc1ccc(F)cc1)Nc1nc(-c2ccccn2)cs1	59*	2	1	24	1	1
O=C(CSc1nnc(NC2CCCCC2)s1)Nc1ccc2c(c1)C(=O)c1ccccc1C2=O	0	18	.	2	0	-1
CC(CC(=O)Nc1ccc2c(c1)OCCO2)=NNC(=O)C(=O)Nc1ccccc1C	.	.	4	.	.	.
CN(C(=O)COC(=O)c1ccc[nH]c1=O)C1CCCCC1	2	7	-3	6	0	12
CC(=NNC(=O)CN1CCN(Cc2ccccc2Cl)CC1)c1cccnc1	.	.	4	.	.	.
CC1(C)CC(=O)C2=C(C1)N(CCN1CCOCC1)C1=C(C(=O)CC(C)(C)C1)C2c1ccc(Cl)cc1	52*	-1	-304	23	0	-3
COc1ccc(C(=O)NCC(=O)NN=Cc2ccc([N+](=O)[O-])s2)cc1OC	.	.	13	.	.	.
CC(=O)Oc1ccccc1C(=O)C=Cc1cccc([N+](=O)[O-])c1	-16	65*	4	43	0	11
COc1ccccc1N1CCN(N=Cc2ccc(OC)c(OC)c2OC)CC1	.	.	2	.	.	.
